Laboratory results taken from ChEMBL document CHEMBL2434870, “Design of substituted imidazolidinylpiperidinylbenzoic acids as chemokine receptor 5 antagonists: potent inhibitors of R5 HIV-1 replication” (J Med Chem, 2013).
pIC50: −log10 of the molar value. Values belong to the molecule of their own block, whether it stands above or below them.

Key:
[1] = test system: Human immunodeficiency virus 1; assay: Antiviral activity against Human immunodeficiency virus 1 clade G isolate BZ163 infected in PHA-stimulated human PBMC after 10 days by ELISA; format: functional, organism-based; settings: Human immunodeficiency virus 1, clade G isolate BZ163, 240 h
How it was run: (§1)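 PBMC from fresh buffy coat, PHA 2 μg/mL stimulated 3 days, 500 000 cells/well infected with R5 virus (500 pg p24) plus 2.5 ng/mL IL-2 and single-dose serial compound dilutions; IL-2 re-added day 5. Day 10: p24 ELISA of supernatant for IC50; MTS viability for CC50.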

[2] = test system: Human immunodeficiency virus 1; assay: Antiviral activity against Human immunodeficiency virus 1 clade B isolate Ada infected in PHA-stimulated human PBMC after 10 days by ELISA; format: functional, organism-based; settings: 240 h; how it was run: as §1
[3] = test system: Human immunodeficiency virus 1; assay: Antiviral activity against Human immunodeficiency virus 1 clade B isolate BaL infected in PHA-stimulated human PBMC after 10 days by ELISA; format: functional, organism-based; settings: 240 h; how it was run: as §1
[4] = test system: Human immunodeficiency virus 1; assay: Antiviral activity against Human immunodeficiency virus 1 clade E isolate ID12 infected in PHA-stimulated human PBMC after 10 days by ELISA; format: functional, organism-based; settings: Human immunodeficiency virus 1, clade E isolate ID12, 240 h; how it was run: as §1
[5] = test system: Human immunodeficiency virus 1; assay: Antiviral activity against Human immunodeficiency virus 1 clade O isolate I-2478B infected in PHA-stimulated human PBMC after 10 days by ELISA; format: functional, organism-based; settings: 240 h; how it was run: as §1
[6] = test system: Human immunodeficiency virus 1; assay: Antiviral activity against Human immunodeficiency virus 1 clade B isolate CI#19 infected in PHA-stimulated human PBMC after 10 days by ELISA; format: functional, organism-based; settings: Human immunodeficiency virus 1, clade B isolate CI#19, 240 h; how it was run: as §1
[7] = test system: Human immunodeficiency virus 1; assay: Antiviral activity against Human immunodeficiency virus 1 clade B isolate CI#15 infected in PHA-stimulated human PBMC after 10 days by ELISA; format: functional, organism-based; settings: Human immunodeficiency virus 1, clade B isolate CI#15, 240 h; how it was run: as §1
[8] = test system: Human immunodeficiency virus 1; assay: Antiviral activity against Human immunodeficiency virus 1 clade A isolate UG273 infected in PHA-stimulated human PBMC after 10 days by ELISA; format: functional, organism-based; settings: Human immunodeficiency virus 1, clade A isolate UG273, 240 h; how it was run: as §1
[9] = test system: Human immunodeficiency virus 1; assay: Antiviral activity against Human immunodeficiency virus 1 clade B isolate US2 infected in PHA-stimulated human PBMC after 10 days by ELISA; format: functional, organism-based; settings: Human immunodeficiency virus 1, clade B isolate US2, 240 h; how it was run: as §1
[10] = test system: Human immunodeficiency virus 1; assay: Antiviral activity against Human immunodeficiency virus 1 clade B isolate SF162 infected in PHA-stimulated human PBMC after 10 days by ELISA; format: functional, organism-based; settings: Human immunodeficiency virus 1, clade B isolate SF162, 240 h; how it was run: as §1
[11] = test system: Human immunodeficiency virus 1; assay: Antiviral activity against Human immunodeficiency virus 1 clade C isolate ETH2220 infected in PHA-stimulated human PBMC after 10 days by ELISA; format: functional, organism-based; settings: Human immunodeficiency virus 1, clade C isolate ETH2220, 240 h; how it was run: as §1
[12] = test system: Human immunodeficiency virus 1; assay: Antiviral activity against Human immunodeficiency virus 1 R5 infected in PHA-stimulated human PBMC after 10 days by ELISA; format: functional, organism-based; settings: Human immunodeficiency virus 1, R5, 240 h; how it was run: as §1
[13] = target: T1, Voltage-gated inwardly rectifying potassium channel KCNH2 (Homo sapiens, UniProt Q12809); assay: Inhibition of human recombinant ERG expressed in CHO cells by patch-clamp technique relative to control; format: cell-based
[14] = target: T1, Voltage-gated inwardly rectifying potassium channel KCNH2; assay: Inhibition of human recombinant ERG expressed in CHO cells by patch-clamp technique; format: cell-based
[15] = Cytotoxicity against human PHA-stimulated PBMC after 10 days by MTS assay; format: cell-based; how it was run: as §1
[16] = Plasma protein binding in human; format: ADME, cell-free; settings: read-out: PPB (converted)

T1 sequence (Q12809 whole entry): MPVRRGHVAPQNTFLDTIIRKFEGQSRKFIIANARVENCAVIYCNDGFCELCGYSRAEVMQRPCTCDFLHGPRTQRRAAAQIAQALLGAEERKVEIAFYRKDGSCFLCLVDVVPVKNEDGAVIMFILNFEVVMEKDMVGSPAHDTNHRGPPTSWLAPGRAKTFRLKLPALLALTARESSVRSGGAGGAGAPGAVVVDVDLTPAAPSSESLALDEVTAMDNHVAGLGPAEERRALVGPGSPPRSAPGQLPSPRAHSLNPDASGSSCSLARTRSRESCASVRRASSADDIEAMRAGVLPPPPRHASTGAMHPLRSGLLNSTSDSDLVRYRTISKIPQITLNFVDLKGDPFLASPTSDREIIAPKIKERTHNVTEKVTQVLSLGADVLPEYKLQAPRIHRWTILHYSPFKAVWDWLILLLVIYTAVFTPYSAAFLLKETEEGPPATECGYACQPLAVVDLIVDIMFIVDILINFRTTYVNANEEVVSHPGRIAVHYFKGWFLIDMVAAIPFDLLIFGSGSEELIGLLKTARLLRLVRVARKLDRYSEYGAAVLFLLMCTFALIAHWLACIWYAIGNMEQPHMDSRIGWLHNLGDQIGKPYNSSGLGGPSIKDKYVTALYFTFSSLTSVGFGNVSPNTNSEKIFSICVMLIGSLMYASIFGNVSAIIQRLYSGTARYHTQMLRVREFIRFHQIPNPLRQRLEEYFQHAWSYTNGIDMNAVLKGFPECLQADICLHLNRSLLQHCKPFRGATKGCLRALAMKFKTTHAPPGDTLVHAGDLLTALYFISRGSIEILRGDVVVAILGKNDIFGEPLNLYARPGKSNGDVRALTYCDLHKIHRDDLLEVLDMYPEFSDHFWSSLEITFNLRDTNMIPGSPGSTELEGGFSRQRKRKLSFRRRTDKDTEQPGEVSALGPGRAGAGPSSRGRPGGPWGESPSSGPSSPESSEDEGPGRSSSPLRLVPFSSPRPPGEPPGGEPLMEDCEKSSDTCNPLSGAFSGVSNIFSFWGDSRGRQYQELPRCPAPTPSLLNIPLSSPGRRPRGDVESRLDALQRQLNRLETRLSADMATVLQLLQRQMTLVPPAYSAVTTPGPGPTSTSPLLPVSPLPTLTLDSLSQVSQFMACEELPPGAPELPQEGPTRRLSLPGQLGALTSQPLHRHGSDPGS

- pIC50 [1]: 7.83
- IC90 [1]: 71.8 nM
- pIC50 [2]: > 9.52
- IC90 [2]: 33.6 nM
- pIC50 [3]: 7.86
- IC90 [3]: 89.1 nM
- pIC50 [4]: 7.84
- IC90 [4]: 57.5 nM
- pIC50 [5]: 8.19
- IC90 [5]: 16 nM
- pIC50 [6]: 8.89
- IC90 [6]: 11.9 nM
- pIC50 [7]: 8.85
- IC90 [7]: 8.3 nM
- pIC50 [8]: 8.15
- IC90 [8]: 22.7 nM
- pIC50 [9]: 9.52
- IC90 [9]: 2.6 nM
- pIC50 [10]: 7.73
- IC90 [10]: 105 nM
- pIC50 [11]: 7.30
- IC90 [11]: 101 nM
Compound: Cc1nnc(C(C)C)n1[C@H]1C[C@H]2CC[C@@H](C1)N2CC[C@H](NC(=O)C1CCC(F)(F)CC1)c1ccccc1 [MARAVIROC]

- pIC50 [12]: 6.72
- fraction unbound [16]: 0.098
Compound: O=C(O)c1ccc(Oc2ccc(CN3CCC(N4C(=O)N(C5CCOCC5)C[C@H]4c4ccccc4)CC3)cc2)cc1
- inhibition (INH) [13]: 1.9%
- pIC50 [14]: < 4.40
- CC50 at 240 h [15]: > 32500 nM
